# Experimental data published in ChEMBL document CHEMBL4330145, “Discovery of the Cyclic Lipopeptide Gacamide A by Genome Mining and Repair of the Defective GacA Regulator in Pseudomonas fluorescens Pf0-1” (2019).
# Active and inactive are the calls of the source. The rule behind the calls is not given here.
# What was measured:
# [1] = test system: Pseudomonas fluorescens; assay: Antibacterial activity against Pseudomonas fluorescence A506 after 24 hrs by agar diffusion assay; format: functional, organism-based
# [2] = test system: Staphylococcus aureus; assay: Antibacterial activity against methicillin sensitive Staphylococcus aureus isolate I-11574 after 24 hrs by agar diffusion assay; format: functional, organism-based
# Procedure, shortened: (§1)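 Plates of Columbia agar with 5% sheep blood were overlaid with 3 mL tryptic soy soft agar seeded with a TSB suspension of the test strain. Compound was diluted in DMSO to 1 mg/mL, and 3 μL was spotted on the agar surface. The inhibition-zone diameter was measured after 24 h at 37 °C. Clinical isolates were kept on Mueller−Hinton or blood agar.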
# [3] = test system: Escherichia coli; assay: Antibacterial activity against Escherichia coli isolate I-11276b after 24 hrs by agar diffusion assay; format: functional, organism-based; procedure, shortened: as §1
# [4] = test system: Rhodococcus fascians; assay: Antibacterial activity against Rhodococcus fascians A44A after 24 hrs by agar diffusion assay; format: functional, organism-based; settings: Rhodococcoides fascians
# [5] = test system: Staphylococcus aureus; assay: Antibacterial activity against methicillin sensitive Staphylococcus aureus isolate 5185 after 24 hrs by agar diffusion assay; format: functional, organism-based; procedure, shortened: as §1
# [6] = test system: Candida albicans; assay: Antifungal activity against Candida albicans isolate I-11134 after 24 hrs by agar diffusion assay; format: functional, organism-based
# [7] = test system: Micrococcus luteus; assay: Antibacterial activity against Micrococcus luteus ATCC 4698 after 24 hrs by agar diffusion assay; format: functional, organism-based; settings: NCTC 2665
# [8] = test system: Staphylococcus aureus; assay: Antibacterial activity against methicillin-resistant Staphylococcus aureus isolate LT-1334 after 24 hrs by agar diffusion assay; format: functional, organism-based
# Procedure, shortened: (§2)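 Agar diffusion: 5% sheep blood Columbia agar plates overlaid with 3 mL tryptic soy soft agar seeded with a TSB suspension of the clinical isolate. Compound diluted in DMSO to 1 mg/mL, and 3 μL spotted on the agar surface. Inhibition zone diameter measured after 24 h at 37 °C. Strains were maintained on Mueller−Hinton or blood agar.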
# [9] = test system: Bacillus subtilis; assay: Antibacterial activity against Bacillus subtilis 168 after 24 hrs by agar diffusion assay; format: functional, organism-based; settings: subsp. subtilis str. 168
# [10] = test system: Stenotrophomonas maltophilia; assay: Antibacterial activity against Stenotrophomonas maltophilia isolate I-10717 after 24 hrs by agar diffusion assay; format: functional, organism-based; procedure, shortened: as §1
# [11] = test system: Agrobacterium tumefaciens; assay: Antibacterial activity against Agrobacterium tumefaciens B6 after 24 hrs by agar diffusion assay; format: functional, organism-based
# [12] = test system: Klebsiella pneumoniae subsp. ozaenae; assay: Antibacterial activity against Klebsiella pneumoniae subsp. ozaenae isolate I-10910 after 24 hrs by agar diffusion assay; format: functional, organism-based; procedure, shortened: as §1
# [13] = test system: Staphylococcus epidermidis; assay: Antibacterial activity against methicillin-resistant Staphylococcus epidermidis isolate LT-1324 after 24 hrs by agar diffusion assay; format: functional, organism-based; procedure, shortened: as §2
# [14] = test system: Citrobacter freundii; assay: Antibacterial activity against Citrobacter freundii isolate I-11090 after 24 hrs by agar diffusion assay; format: functional, organism-based; procedure, shortened: as §1
# [15] = test system: Listeria welshimeri; assay: Antibacterial activity against Listeria welshimeri DSM 20650 after 24 hrs by agar diffusion assay; format: functional
# [16] = test system: Escherichia coli; assay: Antibacterial activity against Escherichia coli isolate O-19592 after 24 hrs by agar diffusion assay; format: functional, organism-based; procedure, shortened: as §1
# [17] = test system: Staphylococcus simulans; assay: Antibacterial activity against Staphylococcus simulans isolate 22 after 24 hrs by agar diffusion assay; format: functional, organism-based; procedure, shortened: as §1
# [18] = test system: Staphylococcus aureus; assay: Antibacterial activity against methicillin-resistant Staphylococcus aureus isolate LT-1338 after 24 hrs by agar diffusion assay; format: functional, organism-based; procedure, shortened: as §2
# [19] = test system: Erwinia amylovora; assay: Antibacterial activity against Erwinia amylovora Ea153 after 24 hrs by agar diffusion assay; format: functional, organism-based
# [20] = test system: Staphylococcus aureus; assay: Antibacterial activity against Staphylococcus aureus isolate 133 after 24 hrs by agar diffusion assay; format: functional, organism-based; procedure, shortened: as §1
# [21] = test system: Enterococcus faecium; assay: Antibacterial activity against Enterococcus faecium isolate I-11054 after 24 hrs by agar diffusion assay; format: functional, organism-based; procedure, shortened: as §1
# [22] = test system: Stenotrophomonas maltophilia; assay: Antibacterial activity against Stenotrophomonas maltophilia isolate O-16451 after 24 hrs by agar diffusion assay; format: functional, organism-based; procedure, shortened: as §1
# [23] = test system: Mycolicibacterium smegmatis; assay: Antibacterial activity against Mycobacterium smegmatis after 24 hrs by agar diffusion assay; format: functional, organism-based
# [24] = test system: Pseudomonas aeruginosa; assay: Antibacterial activity against Pseudomonas aeruginosa isolate I-10968 after 24 hrs by agar diffusion assay; format: functional, organism-based; procedure, shortened: as §1
# [25] = test system: Arthrobacter crystallopoietes; assay: Antibacterial activity against Arthrobacter crystallopoietes DSM 20117 after 24 hrs by microtiter plate broth dilution assay; settings: Crystallibacter crystallopoietes, DSM 20117, 24 h
# [26] = test system: Agrobacterium tumefaciens; assay: Antibacterial activity against Agrobacterium tumefaciens C58 after 24 hrs by agar diffusion assay; format: functional, organism-based
# [27] = test system: Priestia megaterium; assay: Antibacterial activity against Bacillus megaterium Km after 24 hrs by agar diffusion assay; format: functional, organism-based
# [28] = test system: Pseudomonas syringae pv. tomato str. DC3000; assay: Antibacterial activity against Pseudomonas syringae DC3000 after 24 hrs by agar diffusion assay; format: functional
# [29] = test system: Staphylococcus aureus; assay: Antibacterial activity against Staphylococcus aureus after 24 hrs by agar diffusion assay; format: functional, organism-based
# [30] = test system: Enterococcus faecium; assay: Antibacterial activity against Enterococcus faecium isolate I-11305b after 24 hrs by agar diffusion assay; format: functional, organism-based; procedure, shortened: as §1
# [31] = test system: Candida albicans; assay: Antifungal activity against Candida albicans isolate I-11301 after 24 hrs by agar diffusion assay; format: functional, organism-based
# [32] = test system: Corynebacterium xerosis; assay: Antibacterial activity against Corynebacterium xerosis after 24 hrs by agar diffusion assay; format: functional, organism-based
structure (smiles),measurement,setting,value
CCCCCCC[C@@H](O)CC(=O)N[C@H](CC(C)C)C(=O)N[C@H](CC(=O)O)C(=O)N[C@H](CCC(N)=O)C(=O)N[C@H](C(=O)N[C@H](CC(C)C)C(=O)N[C@H](CCC(N)=O)C(=O)N[C@@H]1COC(=O)[C@H]([C@@H](C)CC)NC(=O)[C@@H](CO)NC(=O)[C@H](CC(C)C)NC(=O)[C@H](CC(C)C)NC1=O)[C@H](C)CC,Activity,[1],inactive
same,Activity,[2],inactive
same,Activity,[3],inactive
same,Activity,[4],inactive
same,Activity,[5],inactive
same,Activity,[6],inactive
same,Activity,[7],inactive
same,Activity,[8],inactive
same,Activity,[9],inactive
same,Activity,[10],inactive
same,Activity,[11],inactive
same,Activity,[12],inactive
same,Activity,[13],inactive
same,Activity,[14],inactive
same,Activity,[15],inactive
same,Activity,[16],inactive
same,Activity,[17],inactive
same,Activity,[18],inactive
same,Activity,[19],inactive
same,Activity,[20],inactive
same,Activity,[21],inactive
same,Activity,[22],inactive
same,Activity,[23],inactive
same,Activity,[24],inactive
same,MIC,[25],32 µg/mL
same,Activity,[26],inactive
same,Activity,[27],inactive
same,Activity,[28],inactive
same,Activity,[29],inactive
same,Activity,[30],inactive
same,Activity,[31],inactive
same,Activity,[32],inactive
